Inhibition data for ten molecules are collected here from ChEMBL document CHEMBL1165965, “Synthesis and structure-activity relationships of 1,2,3,4-tetrahydropyrido[2,3-b]pyrazines as potent and selective inhibitors of the anaplastic lymphoma kinase” (Bioorg Med Chem, 2010).

Experiment [1] deals with Hepatocyte growth factor receptor (Homo sapiens), P08581 [Y1235D]. Description: Inhibition of MET Y1235D mutant at 1 uM.
For experiment [2], the target named is Mitogen-activated protein kinase 10 (Homo sapiens) (UniProt P53779). As to the kind of experiment: Inhibition of JNK3 at 1 uM. The method in brief:
(§1)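 Single-concentration screen on the Ambit KINOMEscan platform, run against a panel of 250–400 kinases. Per-kinase inhibition was also summarized as S(90), the fraction of kinases inhibited by more than 90%.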

Experiment [3] addresses LIM domain kinase 1 (Homo sapiens) (UniProt P53667). As to the kind of experiment: Inhibition of LIMK1 at 1 uM. In a few lines: as §1
In experiment [4] the target is T1, Ephrin type-A receptor 3 (Homo sapiens) (UniProt P29320).
T1 sequence (whole entry): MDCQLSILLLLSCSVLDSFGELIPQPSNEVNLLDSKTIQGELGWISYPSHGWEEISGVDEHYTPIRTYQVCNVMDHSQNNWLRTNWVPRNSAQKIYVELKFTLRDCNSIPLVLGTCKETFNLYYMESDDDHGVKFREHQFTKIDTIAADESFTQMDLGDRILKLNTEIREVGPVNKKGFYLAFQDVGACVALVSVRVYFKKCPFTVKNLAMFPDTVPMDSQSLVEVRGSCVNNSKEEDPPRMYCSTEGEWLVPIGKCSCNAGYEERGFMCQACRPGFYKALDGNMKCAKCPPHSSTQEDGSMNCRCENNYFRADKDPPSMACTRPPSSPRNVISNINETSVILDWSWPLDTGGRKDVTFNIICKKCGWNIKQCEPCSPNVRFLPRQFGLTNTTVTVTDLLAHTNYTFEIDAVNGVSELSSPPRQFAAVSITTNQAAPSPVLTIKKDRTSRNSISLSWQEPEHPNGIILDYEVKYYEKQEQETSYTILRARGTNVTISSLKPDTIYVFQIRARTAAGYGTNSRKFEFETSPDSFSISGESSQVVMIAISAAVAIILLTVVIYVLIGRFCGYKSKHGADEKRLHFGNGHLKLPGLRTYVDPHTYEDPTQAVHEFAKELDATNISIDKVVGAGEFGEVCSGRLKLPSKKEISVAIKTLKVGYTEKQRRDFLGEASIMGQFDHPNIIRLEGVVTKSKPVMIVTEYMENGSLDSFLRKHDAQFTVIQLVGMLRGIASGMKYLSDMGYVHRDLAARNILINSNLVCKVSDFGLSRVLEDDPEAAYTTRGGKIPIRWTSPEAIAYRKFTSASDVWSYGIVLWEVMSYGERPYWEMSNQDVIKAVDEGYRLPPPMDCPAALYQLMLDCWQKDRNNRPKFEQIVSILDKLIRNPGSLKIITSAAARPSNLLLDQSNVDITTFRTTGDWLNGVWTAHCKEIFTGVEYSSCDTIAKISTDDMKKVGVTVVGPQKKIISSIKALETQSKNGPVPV
As to the kind of experiment: Inhibition of EPHA3 at 1 uM. In a few lines: (§2)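 Single-concentration screen using Ambit Bioscience KINOMEscan technology across a panel of 250–400 kinases. Per-kinase inhibition from this screen was summarized as S(90), the fraction of kinases inhibited by more than 90%.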

Experiment [5] concerns the target Platelet-derived growth factor receptor alpha (Homo sapiens) (UniProt P16234). As to the kind of experiment: Inhibition of PDGFRA at 1 uM.
The target of experiment [6] is RAC-beta serine/threonine-protein kinase (Homo sapiens) (UniProt P31751). Description: Inhibition of AKT2 at 1 uM. In a few lines:
(§3)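 Ambit KINOMEscan screen at a single concentration across a 250–400 kinase panel, recorded as percent inhibition. Selectivity was expressed as S(90), the fraction of kinases inhibited >90%.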

In experiment [7] the target is T2, Serine/threonine-protein kinase 4 (Homo sapiens) (UniProt Q13043).
T2 sequence (whole entry): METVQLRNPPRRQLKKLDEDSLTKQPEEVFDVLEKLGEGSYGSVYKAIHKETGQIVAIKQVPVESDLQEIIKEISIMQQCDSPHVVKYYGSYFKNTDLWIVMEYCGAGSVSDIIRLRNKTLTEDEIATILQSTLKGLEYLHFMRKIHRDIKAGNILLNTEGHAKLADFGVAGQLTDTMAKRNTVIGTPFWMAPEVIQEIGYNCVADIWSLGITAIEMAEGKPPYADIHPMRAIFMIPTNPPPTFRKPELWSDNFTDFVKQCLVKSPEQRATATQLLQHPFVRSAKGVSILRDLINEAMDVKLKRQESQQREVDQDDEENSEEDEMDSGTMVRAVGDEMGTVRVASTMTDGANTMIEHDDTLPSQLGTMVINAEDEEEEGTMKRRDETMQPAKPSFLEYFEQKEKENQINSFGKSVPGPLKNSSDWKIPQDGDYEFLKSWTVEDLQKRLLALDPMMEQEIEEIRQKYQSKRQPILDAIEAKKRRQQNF
As to the kind of experiment: Inhibition of MST1 at 1 uM.

Experiment [8] has as its target T3, Aurora kinase C (Homo sapiens) (UniProt Q9UQB9).
T3 sequence (whole entry): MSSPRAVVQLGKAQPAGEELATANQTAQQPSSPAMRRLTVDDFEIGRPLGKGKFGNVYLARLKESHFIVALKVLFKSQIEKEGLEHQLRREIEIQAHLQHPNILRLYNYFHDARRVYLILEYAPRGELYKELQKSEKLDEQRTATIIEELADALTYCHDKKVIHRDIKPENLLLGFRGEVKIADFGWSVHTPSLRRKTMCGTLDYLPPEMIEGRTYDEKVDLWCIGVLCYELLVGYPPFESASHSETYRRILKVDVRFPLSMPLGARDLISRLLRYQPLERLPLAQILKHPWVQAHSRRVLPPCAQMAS
Description: Inhibition of AURKC at 1 uM. In a few lines: as §3

Experiment [9] addresses T4, Tyrosine-protein kinase TXK (Homo sapiens) (UniProt P42681).
T4 sequence (whole entry): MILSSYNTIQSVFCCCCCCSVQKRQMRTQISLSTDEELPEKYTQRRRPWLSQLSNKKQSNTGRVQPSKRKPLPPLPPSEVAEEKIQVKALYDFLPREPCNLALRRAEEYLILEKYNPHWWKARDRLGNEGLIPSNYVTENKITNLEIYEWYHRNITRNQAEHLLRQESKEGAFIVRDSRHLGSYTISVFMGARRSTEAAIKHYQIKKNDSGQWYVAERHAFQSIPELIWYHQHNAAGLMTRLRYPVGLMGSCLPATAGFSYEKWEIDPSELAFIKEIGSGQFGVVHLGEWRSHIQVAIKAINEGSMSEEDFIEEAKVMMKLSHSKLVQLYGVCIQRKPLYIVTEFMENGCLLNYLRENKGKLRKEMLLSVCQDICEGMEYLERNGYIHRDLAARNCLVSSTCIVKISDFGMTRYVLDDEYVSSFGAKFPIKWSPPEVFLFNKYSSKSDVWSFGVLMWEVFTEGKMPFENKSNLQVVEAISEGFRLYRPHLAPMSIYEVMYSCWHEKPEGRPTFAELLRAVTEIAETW
Description: Inhibition of TXK at 1 uM.

The target in experiment [10] is Serine/threonine-protein kinase 26 (Homo sapiens) (UniProt Q9P289). Description: Inhibition of MST4 at 1 uM.
Sequence of Serine/threonine-protein kinase 26 (Homo sapiens) (Q9P289 2-416 limits assumed): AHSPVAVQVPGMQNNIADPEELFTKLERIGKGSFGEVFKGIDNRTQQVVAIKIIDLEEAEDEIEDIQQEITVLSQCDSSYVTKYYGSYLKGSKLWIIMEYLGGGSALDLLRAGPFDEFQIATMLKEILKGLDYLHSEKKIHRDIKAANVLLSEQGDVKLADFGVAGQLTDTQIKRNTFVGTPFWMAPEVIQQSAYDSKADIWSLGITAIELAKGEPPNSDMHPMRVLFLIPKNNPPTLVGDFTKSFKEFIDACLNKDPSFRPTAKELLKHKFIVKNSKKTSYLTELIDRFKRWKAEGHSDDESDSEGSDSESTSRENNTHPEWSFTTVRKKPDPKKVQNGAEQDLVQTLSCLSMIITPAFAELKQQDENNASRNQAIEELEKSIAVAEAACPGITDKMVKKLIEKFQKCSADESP
The subject of experiment [11] is Fibroblast growth factor receptor 3 (Homo sapiens), P22607 [G697C]. Description: Inhibition of FGFR3 G697C mutant at 1 uM. The method in brief: as §2

Sequence of Mitogen-activated protein kinase 10 (Homo sapiens) (P53779 whole entry): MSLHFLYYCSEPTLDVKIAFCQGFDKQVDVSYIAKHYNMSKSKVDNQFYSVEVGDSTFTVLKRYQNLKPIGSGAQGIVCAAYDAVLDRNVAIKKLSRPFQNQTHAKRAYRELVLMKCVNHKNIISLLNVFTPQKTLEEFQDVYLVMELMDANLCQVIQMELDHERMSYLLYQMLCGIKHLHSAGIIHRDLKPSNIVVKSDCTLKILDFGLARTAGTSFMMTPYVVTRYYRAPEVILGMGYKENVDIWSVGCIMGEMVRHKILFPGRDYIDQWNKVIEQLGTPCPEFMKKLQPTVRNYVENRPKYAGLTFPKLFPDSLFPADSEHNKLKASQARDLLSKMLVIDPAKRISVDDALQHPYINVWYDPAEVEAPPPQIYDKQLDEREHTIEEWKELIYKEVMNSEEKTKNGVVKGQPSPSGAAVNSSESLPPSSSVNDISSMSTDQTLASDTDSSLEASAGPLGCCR
Sequence of LIM domain kinase 1 (Homo sapiens) (P53667 whole entry, looked up, the tested form may be a part): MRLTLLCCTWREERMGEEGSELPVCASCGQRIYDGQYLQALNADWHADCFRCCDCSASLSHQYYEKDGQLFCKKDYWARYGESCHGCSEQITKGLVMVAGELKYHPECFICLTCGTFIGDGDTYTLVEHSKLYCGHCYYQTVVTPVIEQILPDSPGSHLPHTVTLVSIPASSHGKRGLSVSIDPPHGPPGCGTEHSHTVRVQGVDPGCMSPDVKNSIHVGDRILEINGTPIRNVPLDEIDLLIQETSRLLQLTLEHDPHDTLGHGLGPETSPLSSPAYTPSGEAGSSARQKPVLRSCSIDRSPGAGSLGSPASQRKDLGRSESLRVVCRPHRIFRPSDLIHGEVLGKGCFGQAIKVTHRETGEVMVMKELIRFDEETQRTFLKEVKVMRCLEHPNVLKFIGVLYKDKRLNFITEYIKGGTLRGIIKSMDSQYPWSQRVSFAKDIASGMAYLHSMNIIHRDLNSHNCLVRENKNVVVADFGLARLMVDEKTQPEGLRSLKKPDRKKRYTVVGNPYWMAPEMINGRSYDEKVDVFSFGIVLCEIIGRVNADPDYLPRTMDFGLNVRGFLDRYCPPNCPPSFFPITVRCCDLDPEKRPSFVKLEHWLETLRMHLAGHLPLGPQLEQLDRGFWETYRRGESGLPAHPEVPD
Sequence of Hepatocyte growth factor receptor (Homo sapiens), P08581 [Y1235D] (P08581 whole entry Y1235D): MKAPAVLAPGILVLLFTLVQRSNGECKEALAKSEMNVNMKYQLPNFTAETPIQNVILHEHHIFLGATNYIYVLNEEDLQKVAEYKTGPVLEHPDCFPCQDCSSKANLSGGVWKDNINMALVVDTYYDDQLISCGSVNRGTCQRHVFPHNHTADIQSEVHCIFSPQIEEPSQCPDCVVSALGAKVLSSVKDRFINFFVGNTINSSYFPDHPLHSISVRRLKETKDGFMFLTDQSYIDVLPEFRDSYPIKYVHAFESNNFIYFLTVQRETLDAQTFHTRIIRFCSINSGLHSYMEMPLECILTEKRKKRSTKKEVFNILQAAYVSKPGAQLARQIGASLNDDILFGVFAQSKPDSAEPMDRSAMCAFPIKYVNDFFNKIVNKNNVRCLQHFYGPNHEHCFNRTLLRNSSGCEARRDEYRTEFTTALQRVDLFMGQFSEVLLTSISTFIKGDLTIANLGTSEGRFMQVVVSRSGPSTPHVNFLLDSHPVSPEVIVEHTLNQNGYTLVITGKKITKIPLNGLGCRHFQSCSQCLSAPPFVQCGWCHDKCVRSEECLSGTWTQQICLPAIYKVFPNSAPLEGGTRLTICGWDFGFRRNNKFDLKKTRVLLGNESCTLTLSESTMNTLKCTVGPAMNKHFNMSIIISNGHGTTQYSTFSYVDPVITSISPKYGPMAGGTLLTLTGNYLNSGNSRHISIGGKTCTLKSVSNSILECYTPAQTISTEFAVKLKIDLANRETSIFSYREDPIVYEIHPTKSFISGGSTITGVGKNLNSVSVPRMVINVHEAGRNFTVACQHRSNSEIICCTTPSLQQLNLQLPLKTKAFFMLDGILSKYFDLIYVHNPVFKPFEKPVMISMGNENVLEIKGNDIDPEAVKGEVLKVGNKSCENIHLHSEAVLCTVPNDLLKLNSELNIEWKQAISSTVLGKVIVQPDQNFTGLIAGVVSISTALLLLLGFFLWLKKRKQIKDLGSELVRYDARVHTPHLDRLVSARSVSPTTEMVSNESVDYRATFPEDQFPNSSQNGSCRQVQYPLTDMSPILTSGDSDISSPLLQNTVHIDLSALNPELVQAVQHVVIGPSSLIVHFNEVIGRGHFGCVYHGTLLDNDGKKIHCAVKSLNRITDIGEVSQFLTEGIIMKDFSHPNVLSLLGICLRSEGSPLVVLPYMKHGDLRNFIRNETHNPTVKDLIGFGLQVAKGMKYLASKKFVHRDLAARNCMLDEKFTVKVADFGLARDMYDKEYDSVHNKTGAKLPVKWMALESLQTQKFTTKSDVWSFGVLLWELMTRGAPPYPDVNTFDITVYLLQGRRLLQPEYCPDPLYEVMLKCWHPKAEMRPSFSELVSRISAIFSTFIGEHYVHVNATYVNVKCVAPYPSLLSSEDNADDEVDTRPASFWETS
Sequence of RAC-beta serine/threonine-protein kinase (Homo sapiens) (P31751 whole entry): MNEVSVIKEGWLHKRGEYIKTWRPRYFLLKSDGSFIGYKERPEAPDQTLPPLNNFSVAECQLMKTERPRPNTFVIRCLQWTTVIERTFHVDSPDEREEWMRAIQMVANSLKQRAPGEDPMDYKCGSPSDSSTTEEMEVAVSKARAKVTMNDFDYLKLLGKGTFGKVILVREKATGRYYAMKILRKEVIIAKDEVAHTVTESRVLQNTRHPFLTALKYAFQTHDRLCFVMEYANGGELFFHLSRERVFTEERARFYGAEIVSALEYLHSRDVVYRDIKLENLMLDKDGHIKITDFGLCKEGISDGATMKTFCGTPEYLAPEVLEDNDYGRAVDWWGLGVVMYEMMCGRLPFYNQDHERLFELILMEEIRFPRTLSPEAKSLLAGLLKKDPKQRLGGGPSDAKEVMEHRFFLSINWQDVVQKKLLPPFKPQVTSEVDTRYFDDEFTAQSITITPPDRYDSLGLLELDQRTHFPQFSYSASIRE
Sequence of Platelet-derived growth factor receptor alpha (Homo sapiens) (P16234 whole entry): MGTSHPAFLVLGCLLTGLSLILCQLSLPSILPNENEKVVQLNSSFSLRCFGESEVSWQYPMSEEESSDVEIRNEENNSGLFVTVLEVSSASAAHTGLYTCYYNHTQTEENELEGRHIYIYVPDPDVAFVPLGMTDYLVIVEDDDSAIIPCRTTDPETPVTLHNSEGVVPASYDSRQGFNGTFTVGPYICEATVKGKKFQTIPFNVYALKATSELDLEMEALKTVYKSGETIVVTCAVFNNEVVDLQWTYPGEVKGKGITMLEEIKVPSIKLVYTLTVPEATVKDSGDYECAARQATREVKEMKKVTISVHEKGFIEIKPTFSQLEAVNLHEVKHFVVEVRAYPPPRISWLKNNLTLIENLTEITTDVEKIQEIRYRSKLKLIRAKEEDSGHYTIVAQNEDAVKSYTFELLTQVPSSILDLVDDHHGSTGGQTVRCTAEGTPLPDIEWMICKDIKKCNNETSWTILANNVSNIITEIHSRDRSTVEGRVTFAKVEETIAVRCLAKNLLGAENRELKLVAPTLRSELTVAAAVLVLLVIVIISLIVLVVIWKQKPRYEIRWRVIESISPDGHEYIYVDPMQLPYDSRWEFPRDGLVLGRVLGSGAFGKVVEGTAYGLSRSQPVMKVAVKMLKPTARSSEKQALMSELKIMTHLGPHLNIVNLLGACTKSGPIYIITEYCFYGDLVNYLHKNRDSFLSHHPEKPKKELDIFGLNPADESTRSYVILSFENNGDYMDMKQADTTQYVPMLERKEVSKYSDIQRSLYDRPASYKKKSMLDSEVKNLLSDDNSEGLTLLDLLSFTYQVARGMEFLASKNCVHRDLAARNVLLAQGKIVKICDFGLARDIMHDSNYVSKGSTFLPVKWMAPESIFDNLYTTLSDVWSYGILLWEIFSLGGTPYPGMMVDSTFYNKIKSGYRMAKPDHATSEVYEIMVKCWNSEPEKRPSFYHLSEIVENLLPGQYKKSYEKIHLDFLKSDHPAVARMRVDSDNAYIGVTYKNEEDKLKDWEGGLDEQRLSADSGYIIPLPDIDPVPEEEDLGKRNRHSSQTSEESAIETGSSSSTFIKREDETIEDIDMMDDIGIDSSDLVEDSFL

One may read the inhibition as the drop in the measured response relative to a control, in per cent. `FC(F)(F)c1ccc(Cl)cc1CN1CCNc2ncc(-c3ccnc(N4CCNCC4)c3)cc21`: the inhibition is 75% in experiment [1]; under 50% in experiment [2]; under 50% in experiment [3]; under 50% in experiment [4]; under 50% in experiment [5]; under 50% in experiment [6]. The inhibition in experiment [7] was 73%; in [8], 92%; in experiment [9], under 50%; in [10], under 50%; in experiment [11] it was under 50%.

On to `CN1CCN(c2ccc(-c3cnc4c(c3)N(Cc3cc(Cl)ccc3Cl)CCN4)cn2)CC1`, for which the inhibition in experiment [1], in experiment [2], in experiment [3], in experiment [4], in experiment [5] and in experiment [6] was under 50% each time. The inhibition in experiment [7], in experiment [8], in [9], in [10] and in [11] was under 50% each time.

For the molecule `COC1CCN(C(=O)c2ccc(-c3cnc4c(c3)N(Cc3cc(Cl)ccc3C(F)(F)F)CCN4)cc2)CC1`, the inhibition in experiment [2] was under 50%; in [3] it was under 50%; in experiment [4], under 50%; in experiment [5], under 50%; in [6], under 50%; in [8], 79.5%. Besides, the inhibition in [9], in experiment [10] and in experiment [11] was under 50% throughout.

Regarding `O=C(c1ccc(-c2cnc3c(c2)N(Cc2cc(Cl)ccc2C(F)(F)F)CCN3)cc1)N1CCCCC1`, the inhibition in experiment [2], in experiment [3], in experiment [4], in experiment [5], in experiment [6] and in experiment [8] was under 50% throughout. Besides, the inhibition in [9], in experiment [10] and in experiment [11] was under 50% in each case.

For `O=C(O)c1ccc(-c2cnc3c(c2)N(Cc2cc(Cl)ccc2C(F)(F)F)CCN3)cc1`, the inhibition in experiment [2], in [3], in experiment [4], in experiment [5], in [6] and in experiment [8] was under 50% throughout. For the same molecule, the inhibition in experiment [9], in experiment [10] and in experiment [11] was under 50% each time.

In the case of `CN1CCN(c2ccc(-c3cnc4c(c3)N(Cc3cc(F)ccc3F)CCN4)cn2)CC1`, the inhibition in experiment [1], in experiment [2], in experiment [3], in experiment [4], in experiment [5] and in [6] was under 50% in each case. The inhibition in [7], in [8], in experiment [9], in experiment [10] and in experiment [11] was under 50% each time.

For `O=C(c1ccc(-c2cnc3c(c2)N(Cc2cc(Cl)ccc2C(F)(F)F)CCN3)cc1)N1CCC(N2CCCC2)CC1`, the inhibition was under 50% in experiment [2]; under 50% in experiment [3]; under 50% in experiment [4]; under 50% in experiment [5]; under 50% in experiment [6]; 96.9% in [8]. Besides, the inhibition in [9], in [10] and in experiment [11] was under 50% in each case.

With `CN1CCN(c2ccc(-c3cnc4c(c3)N(Cc3c(F)ccc(F)c3Cl)CCN4)cn2)CC1`, the inhibition in experiment [1] was 71%; in experiment [2] it was under 50%; in [3], under 50%; in experiment [4], under 50%; in experiment [5] it was under 50%; in experiment [6], under 50%. Besides, the inhibition in experiment [7], in [8], in [9], in [10] and in experiment [11] was under 50% throughout.

With `CC(=O)N1CCN(c2cc(-c3cnc4c(c3)N(Cc3cc(Cl)ccc3C(F)(F)F)CCN4)ccn2)CC1`, the inhibition in experiment [1] was 67%; in [2] it was under 50%; in [3], under 50%; in [4] it was under 50%; in experiment [5], under 50%; in [6] it was under 50%. For the same molecule, the inhibition in [7] is under 50%; in experiment [8], 89%; in experiment [9], under 50%; in experiment [10] it was under 50%; in experiment [11], under 50%.

For `CN1CCN(c2ccc(-c3cnc4c(c3)N(Cc3cc(Cl)ccc3C(F)(F)F)CCN4)cn2)CC1`, the inhibition in [1], in [2], in experiment [3], in experiment [4], in experiment [5] and in experiment [6] was under 50% each time. Moreover, the inhibition in [7], in [8], in experiment [9], in experiment [10] and in [11] was under 50% throughout.
